Assay outcomes: PubChem, several laboratories
An excerpt weighted towards active compounds, which were near 3% of everything screened.
NPR2 activator: GC-B (human) receptor activation; HEK293-GC-B cells, CNP EC30, cGMP TR-FRET; 0% at EC30 CNP, 100% saturating CNP; activation, % at 10 µM; P20594; 0.11% of 370,000 active;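 active means activation at 10 µM reaching about 35% in either raw or pattern-adjusted values, limit read from the data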
NPR1 activator: GC-A (human) enzyme activation; HEK293 GC-A cells, cGMP TR-FRET, EC30 ANP; 0% at EC30 ANP, 100% saturating ANP; AID 1671463; activation, % at 10 µM; 0.14% of 370,000 active; in the data active means activation above about 40%
Target sequence (P16066 whole entry, looked up): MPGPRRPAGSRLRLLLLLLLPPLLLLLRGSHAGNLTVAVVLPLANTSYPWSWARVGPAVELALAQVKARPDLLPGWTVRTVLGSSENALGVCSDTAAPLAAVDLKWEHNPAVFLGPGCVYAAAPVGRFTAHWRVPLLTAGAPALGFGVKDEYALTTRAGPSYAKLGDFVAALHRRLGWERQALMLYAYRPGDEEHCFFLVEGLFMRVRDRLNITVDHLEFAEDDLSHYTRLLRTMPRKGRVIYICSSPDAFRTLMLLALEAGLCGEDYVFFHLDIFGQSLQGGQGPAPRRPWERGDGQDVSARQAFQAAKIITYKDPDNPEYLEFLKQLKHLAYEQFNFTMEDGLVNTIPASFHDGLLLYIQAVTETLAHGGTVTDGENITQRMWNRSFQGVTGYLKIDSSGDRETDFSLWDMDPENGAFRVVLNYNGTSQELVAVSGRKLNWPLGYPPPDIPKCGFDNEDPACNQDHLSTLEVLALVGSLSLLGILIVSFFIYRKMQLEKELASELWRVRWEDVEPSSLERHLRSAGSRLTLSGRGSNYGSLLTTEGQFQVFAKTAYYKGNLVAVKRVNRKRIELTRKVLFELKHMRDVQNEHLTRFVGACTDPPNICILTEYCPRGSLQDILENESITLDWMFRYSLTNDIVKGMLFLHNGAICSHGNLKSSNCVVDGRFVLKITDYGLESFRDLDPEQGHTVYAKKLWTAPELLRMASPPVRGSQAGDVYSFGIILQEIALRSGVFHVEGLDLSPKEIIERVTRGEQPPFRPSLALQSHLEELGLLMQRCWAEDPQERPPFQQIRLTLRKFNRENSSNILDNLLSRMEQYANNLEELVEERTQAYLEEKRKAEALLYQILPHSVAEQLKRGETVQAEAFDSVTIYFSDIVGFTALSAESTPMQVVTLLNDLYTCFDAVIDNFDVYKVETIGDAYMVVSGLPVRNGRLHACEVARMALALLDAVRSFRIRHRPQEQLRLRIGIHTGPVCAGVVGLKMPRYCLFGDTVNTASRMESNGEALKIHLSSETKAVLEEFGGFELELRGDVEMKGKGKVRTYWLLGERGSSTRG
Lipid droplet: hepatic lipid droplet formation modulation; AID 1656; AML12 mouse hepatocytes, oleate lipid droplets, BODIPY imaging; 0.4% of 240,000 active; inhibition, % at 6.5 µM;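 active means lipid droplet intensity inhibited by at least 50%, with more than 500 cells counted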
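Test system: AML12 mouse liver cells; schedule: overnight exposure; technique: high-content imaging of BODIPY-stained droplets and DAPI nuclei; read-out: % inhibition of corrected integrated BODIPY droplet signal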
NR3A LBD binder: modulators (binders) of human NR3A ligand-binding domain. 2.5% of 340,000 active. AID 1259313. Tm shift relative to glycine control, % at 25 µM. NR3A LBD differential scanning fluorimetry, Tm shift; 0% = protein alone, 100% = glycine-bound protein;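 active means melting temperature shift of at least 10% of the positive control shift, at one fixed dose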
aDG glyco up: increases alpha dystroglycan glycosylation. Pro5-aDG cells, alpha-DG glycosylation AlphaScreen (IIH6); 0% Pro5, 100% B10-LARGE cell signal. activation, % at 10 µM. 0.22% of 360,000 active;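 active means activation of at least 8% versus controls, or a plate z-score of at least 8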;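 further: Pro5 are CHO cells carrying HIG-tagged alpha-DG that lacks glycosylation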
JMJD2C inh: inhibitors of human GASC-1 (JMJD2C) demethylase; 0.069% of 330,000 active; inhibition, % at 2.35 µM; GST-JMJD2C(1-420) H3K9me3 demethylation, DELFIA europium;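 active means more than half of a compound's replicate wells show inhibition beyond 50%, single wells judged on their own value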;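 further: signal counts dimethyl H3K9 product captured on neutravidin plate; 0% = median of DMSO wells and 100% = 0.3 times that DMSO median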
Numbers without * were called inactive; . = no result given.

SMILES	NPR2 activator	NPR1 activator	Lipid droplet	NR3A LBD binder	aDG glyco up	JMJD2C inh
COc1ccccc1/C=C/C=N/Nc1cccc(C(=O)O)c1	-2	54*	-5	8	0	-4
COc1ccc2c(Cl)c(C(=O)N/N=C/c3c(C)[nH]c4ccccc34)sc2c1	1	1	-6	32*	0	-41
CCOC(=O)c1c(CSc2ccccc2)n(C)c2ccc(O)c(CN3CCOCC3)c12	0	-3	3	14*	0	4
CCSc1nsc(NC(=O)Nc2ccccc2Cl)n1	-6	1	.	5	0	.
Cc1cc(CNC(=O)c2cccc3c2C(=O)c2ccc(-c4ccc(F)cc4OCc4ccccc4)cc2S3(=O)=O)c(C(F)(F)F)o1	10	2	.	17*	-1	.
CC(=O)Nc1ccc(/C=C/c2noc(-c3ccccc3O)n2)cc1	.	.	0	12*	0	-5
O=C(Cc1cccs1)Nc1cccc(-c2nc3cc4ccccc4cc3[nH]2)c1	9	1	11	28*	0	0
CCOc1ccc(NC(=O)CN(C)C(=O)c2cn(-c3ccc(C)cc3)nc2-c2cccc(OC)c2)cc1OCC	-2	-4	.	3	-1	.
COc1ccccc1N1CCN(C(=O)CSc2nc3ccccc3nc2N2CCCCC2)CC1	1	-1	14	0	0	-5
O=C1c2ccccc2NC(c2ccc(-c3ccc(C(F)(F)F)cc3)o2)N1O (stereo unspecified)	0	-1	.	23*	0	.
O=C(Nc1ccc2c(c1)OCO2)Nc1ccc2c(c1)OCO2	-2	-5	5	9	0	-1
Nc1cc(N)nc(SCC(=O)c2ccc3c(c2)NC(=O)CO3)n1	-1	-5	-2	153*	0	15
Oc1ccccc1-c1nc2c3ccccc3c3ccccc3c2[nH]1	-8	6	22	37*	1	-4
S=C(Nc1ccc(OCc2ccccc2)cc1)Nc1cccc(Cl)c1Cl	-4	6	-8	12*	0	-1
CCOC(=O)CN1C(c2ccc(O)cc2)Nc2ccc(Br)cc2C1c1ccccc1 (stereo unspecified)	-16	-43	1	19*	0	-28
Cc1ccc(F)cc1NC(=O)c1ccc(NS(=O)(=O)c2ccc(Br)s2)cc1	0	-6	-9	16*	0	13
Cc1nc2ccc(C(=O)Nc3cccc([N+](=O)[O-])c3)cc2s1	0	6	12	21*	1	2
CCCCOc1ccc(OCCCC)c2c1NC1(N2)C(=O)N(C(C)=O)c2ccccc21	5	5	.	13*	1	11
CS(=O)(=O)N(CC(=O)N/N=C/c1cccc2c1OCCO2)c1ccccc1Br	-4	3	.	1	-1	4
Oc1ccc(/C=C/c2ccc3cccc(O)c3n2)cc1Br	-6	6	.	30*	0	-7
CCCc1cc(=O)oc2c(C)c(OC3CCCCC3=O)ccc12 (stereo unspecified)	5	2	15	0	0	8
O=C(Nc1nc(-c2ccccc2Cl)cs1)c1cccnc1	-6	6	12	10*	0	-2
CCOc1ccccc1-c1nc2c(C(C)(C)C)nn(C)c2c(=O)[nH]1	.	.	9	.	.	12
COc1ccc(CN2C[C@@]3(O)CC[C@@H](O)[C@@H](OC)[C@@H]3[C@@]2(C)[C@H](O)CC=C(C)C)cc1	-5	-3	.	.	.	.
Cc1ccc(C2CCC3(CCC(=O)N3CCOC(=O)Nc3ccc(F)cc3)CC2)cc1 (stereo unspecified)	-2	1	.	.	.	.
SMILES	NPR2 activator	NPR1 activator	Lipid droplet	NR3A LBD binder	aDG glyco up	JMJD2C inh
CC1(c2ccc(Cl)cc2)NC(=O)N(CC(=O)N2CCCC2)C1=O (stereo unspecified)	0	2	.	11*	0	3
COc1ccc(/C=N/NC(=O)c2cc(-c3ccc4c(c3)OCO4)n[nH]2)cc1OC	11	18	-30	25*	0	2
CCOc1cc(S(=O)(=O)Nc2ccccc2CC)ccc1Cl	4	1	-7	-9	0	-3
CSc1ccc(C2NN=C(c3ccccc3)S2)cc1 (stereo unspecified)	-4	4	.	-18	0	0
C#Cc1cccc(Nc2nc(NCCOC)nc3ccsc23)c1	37*	35	.	.	2	.
COc1ccc(Cl)cc1C(=O)Nn1c(-c2cccs2)nc2ccccc2c1=O	0	-5	-2	-2	0	-5
CCCN1CCS(=O)(=O)N(Cc2cn(Cc3ccccc3)nn2)C(C(=O)OC)C1 (stereo unspecified)	-1	0	.	.	.	.
Oc1cccc(/C=N/Nc2cccc3cccnc23)c1	-3	-4	3	32*	0	-42
OCC[C@H]1C[C@@H](O)[C@H](O)[C@@]2(Cc3ccccc3O2)O1	-1	2	.	0	0	-4
Cc1ccc2nc(NC(=O)c3ccc(Cl)s3)sc2c1	-10	-7	.	20*	0	-2
CN(C)S(=O)(=O)c1ccc(N2CCCC2)c(C(=O)OCC(=O)NC2CCCCC2)c1	1	-1	.	0	0	1
Cc1ccc(Cn2cc(CN3[C@@H](CC(C)C)COc4cccc(F)c4S3(=O)=O)nn2)cc1	4	-1	.	.	.	.
CN(C)c1ccc(/C=N/NC(=O)c2cc(-c3ccc4c(c3)OCO4)n[nH]2)cc1	3	1	4	12*	0	0
O=C(Nc1ccc2snnc2c1)Nc1cccc2ccccc12	13	8	-28	38*	1	14
O=C(Nc1ccc(Cl)cc1)Nc1nnc(CSCc2ccc(Cl)cc2)s1	8	17	-12	24*	0	1
Cc1csc2c(N3CCN(C(=S)Nc4ccc(C(F)(F)F)cc4)CC3)ncnc12	5	-1	-8	8	0	-13
CCOC(=O)Nc1cccc(Nc2ccccc2)c1	2	3	5	27*	0	3
CC(NC(=O)COC(=O)CN1C(=O)NC2(CCCC2)C1=O)c1ccc(F)cc1 (stereo unspecified)	2	3	.	-1	0	.
Cc1c[nH]c2cccc(-c3cccc4ccccc34)c12	-9	-2	.	.	.	.
Cc1ccc(C(=O)NCC(=O)Nc2ccc(Cl)cc2)s1	1	0	.	-1	0	2
